Bioassay records as filed in PubChem.
MEKK3 PB1 HTS: modulators of MEKK3-MEK5 PB1 binding, primary screen, biochemical, wildtype MEKK3, multiplex bead flow cytometry, Alexa488-MEK5; Mitogen-activated protein kinase kinase kinase 3 (Homo sapiens), Q99759; bead-based flow cytometry, Alexa488-MEK5 binding to MEKK3; actives lie on both sides; 0 = blocked by unlabeled MEK5, 100 = vehicle; binding response (% of control), % at 10 µM; 290,000 tested, 1.4% active; AID 1529, 2009;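 active = binding response more than 3 SD above or below the average of its plate-row segment, actives on both sides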;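 note: Alexa488 bead fluorescence after subtracting the streptavidin-only scavenger bead signal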
Target sequence (Q99759 whole entry, looked up): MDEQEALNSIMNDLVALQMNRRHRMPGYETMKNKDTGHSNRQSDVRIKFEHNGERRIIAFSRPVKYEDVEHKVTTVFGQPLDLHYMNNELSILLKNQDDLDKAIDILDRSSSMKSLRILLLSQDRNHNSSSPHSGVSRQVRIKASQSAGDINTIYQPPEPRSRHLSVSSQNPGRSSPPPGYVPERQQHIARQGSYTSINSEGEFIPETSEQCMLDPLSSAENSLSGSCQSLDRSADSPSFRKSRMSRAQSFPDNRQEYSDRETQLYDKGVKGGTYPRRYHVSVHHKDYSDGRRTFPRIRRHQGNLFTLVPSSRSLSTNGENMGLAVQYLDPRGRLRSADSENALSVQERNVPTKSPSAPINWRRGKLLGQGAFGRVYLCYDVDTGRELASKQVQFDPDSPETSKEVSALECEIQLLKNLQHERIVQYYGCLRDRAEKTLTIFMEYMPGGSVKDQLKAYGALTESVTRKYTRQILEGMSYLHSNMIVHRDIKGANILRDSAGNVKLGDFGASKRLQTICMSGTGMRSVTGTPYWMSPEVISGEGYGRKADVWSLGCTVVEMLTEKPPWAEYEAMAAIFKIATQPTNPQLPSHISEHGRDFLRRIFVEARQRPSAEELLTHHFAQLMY
ABCB1 block: ABCB1 efflux pump inhibitors, primary screen, cell-based, multiplex, flow cytometry, ABCG2 counter-screen; ATP-dependent translocase ABCB1 (Homo sapiens), P08183; CCRF-Adr cells, JC-1 efflux; inhibition, % at 6.6 µM; 190,000 tested, 0.067% active; AID 1326, 2008; in the data active = inhibition above about 40%;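 note: 0% = vehicle and 100% = reference inhibitor; higher value means more JC-1 retained so stronger ABCB1 efflux block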
ABCG2 block: ABCG2 efflux pump inhibitors, primary screen, multiplex with ABCB1, IgMXP3 cells, flow cytometry; AID 1325, 2008; 190,000 tested, 0.1% active; inhibition, % at 6.6 µM; Broad substrate specificity ATP-binding cassette transporter ABCG2 (Homo sapiens), Q9UNQ0; JC-1 efflux;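 active = inhibition above 80%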;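 note: 0% = DMSO and 100% = nicardipine control wells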
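Test system: IgMXP3 (ABCG2) plus far-red-tagged CCRF-Adr (ABCB1) cells. Reagent: JC-1 dye as substrate. Timing: 10 min exposure at 25 °C with rotation, no wash. Measured by: flow cytometric JC-1 green MFI at 530 nm. Read-out: percent efflux inhibition, scaled nicardipine 100% to DMSO 0%. Control set: nicardipine and DMSO wells.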
MEKK2mut PB1 HTS: MEK5 binding signal on mutant MEKK2 PB1, primary screen, biochemical, multiplex bead flow cytometry, Alexa488-MEK5; Alexa488-MEK5 binding to MEKK2 mutant; percent response, % at 10 µM; 290,000 tested, 0.35% active; in the data active = percent response above about 24%, passing the limit was not always enough
MEKK2 WT-MEK5: modulators of MEK5 binding to wildtype MEKK2, primary screen, biochemical, multiplex bead flow cytometry, Alexa488-MEK5. Mitogen-activated protein kinase kinase kinase 2 (Homo sapiens), Q9Y2U5. Alexa488-MEK5 binding to MEKK2 WT; actives lie on both sides. binding response (% of control), % at 10 µM. 290,000 tested, 1.1% active; in the data active = binding response below about 67% or above about 130%
WT yeast gro inh: growth inhibition of WT strain, primary screen, mitochondrial fusion inhibitor project, WT and mutant strains, chemical genetic; mitochondrial fusion phenotypic screen; inhibition, % at 10 µM; 190,000 tested, 2.1% active; in the data active = inhibition above about 58%; tested in S. cerevisiae
MEKK2wt confirm: modulators of MEK5 binding to wildtype MEKK2, confirmation, biochemical, single concentration, multiplex bead flow cytometry. shares compounds with MEKK3 PB1 HTS. Alexa488-MEK5 binding to MEKK2 WT; actives lie on both sides. binding response (% of control), % at 10 µM. 5,900 tested, 2.4% active; in the data active = binding response below about 16% or above about 210%; inactive = in between
MEKK2mut-MEK5: mutant MEKK2 PB1-MEK5 binding signal retest – biochemical, single concentration, multiplex bead flow cytometry, confirmation; shares compounds with MEKK3 PB1 HTS; Alexa488-MEK5 binding to MEKK2 mutant; percent response, % at 10 µM; 5,900 tested, 2% active; in the data active = percent response mostly above about 71%, no sharp cut-off; inactive = mostly below about 38%;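 note: higher means compound restores mutant binding toward wildtype level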
MEKK3 confirm: MEKK3 wild-type PB1 binding to MEK5, inhibitors, confirmation, biochemical, bead multiplex flow cytometry, single concentration, wildtype; binding response (% of control), % at 10 µM; Alexa488-MEK5 binding to MEKK3; stronger effect = lower value; shares compounds with MEKK3 PB1 HTS; 5,900 tested, 1.8% active;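 active = binding response below 72% of control, or above a set upper limit, though filed actives all read lower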;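 note: 100% = DMSO only wells and 0% = binding blocked by excess unlabeled MEK5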
Active calls of the source: *; / = no result shown; [ ] = another dose, or the depositor's remark. This is a sample that favours compounds with a hit; in the whole collection about 3.5% have one here.

SMILES | MEKK3 PB1 HTS | ABCB1 block | ABCG2 block | MEKK2mut PB1 HTS | MEKK2 WT-MEK5 | WT yeast gro inh | MEKK2wt confirm | MEKK2mut-MEK5 | MEKK3 confirm
CN(C)CCCN(C(=O)c1cccs1)c1nc(-c2ccccc2)cs1 | 101 | 2 | 11 | 5 | 147* | -4 | 138 | 19 | 109
Cc1cc(SCc2ccc(Cl)c(Cl)c2)nc(=O)[nH]1 | 100 | / | / | -3 | 101 | / | / | / | /
COc1cc(/C=C(\C#N)c2nc3ccccc3n2C)cc(OC)c1O | 101 | 0 | 1 | 0 | 102 | -9 | / | / | /
O=S1(=O)CC(O)C(NCc2ccco2)C1 (stereo not drawn) | 75*[inhibitor] | 1 | -7 | -4 | 81 | -19 | 102 | 3 | 106
CCc1ccccc1Nc1cc(C(=O)NCc2ccccn2)c2ccccc2n1 | 131* | 5 | 6 | 1 | 114 | 13 | 100 | 15 | 101
CO[C@H]1O[C@H](C)[C@@H](O)C[C@H]1NC(=O)OCc1ccccc1 | 105 | / | / | 6 | 111 | / | / | / | /
CC#CC(=O)NCC1(N(C)Cc2ccccc2)Cc2ccccc2C1 | 105 | / | / | 3 | 103 | / | / | / | /
Nc1c(Cl)ncnc1N/N=C/c1ccc(O)cc1 | 51*[inhibitor] | / | / | -11 | 53*[inhibitor] | / | 91 | 0 | 89
O=C(Nc1ccccc1)N1N=CCC1c1ccccc1 (stereo not drawn) | 104 | 1 | 13 | 7 | 106 | 6 | / | / | /
COc1ccc(N2C(=O)CC(Sc3ncn[nH]3)C2=O)c(OC)c1 (stereo not drawn) | 122* | 0 | 1 | 11 | 116 | -3 | 102 | -2 | 101
CCN(CC)c1ccc(CNc2ccc3c(c2)ncn3C(C)(C)C)cc1 | 110 | / | / | 16 | 135* | / | 134 | 16 | 105
O=C1CNC(=S)N1CCc1ccc(O)c(O)c1 | 105 | / | / | 11 | 100 | / | / | / | /
CCOC(=O)Cn1nc(C)c(NC(=O)COc2ccc([N+](=O)[O-])cc2)c1C | 96 | 0 | -2 | -9 | 88 | -19 | / | / | /
CC(=O)c1oc2ccccc2c1NC(=O)CN1CCCCC1 | 4.0*[inhibitor] | 0 | 2 | -2 | 3.0*[inhibitor] | -7 | 105 | 6 | 105
Cc1ccccc1Nc1nnc(-c2ccc(C(=O)NCCO)cc2)c2ccccc12 | 99 | / | / | -2 | 100 | / | / | / | /
O=C(CSc1ccc2ccccc2n1)Nc1ccc(N2CCOCC2)cc1 | 106 | 1 | 3 | 0 | 100 | -13 | / | / | /
CCc1noc(C)c1C(=O)Nc1nnc(C2CCCCC2)s1 | 99 | 2 | 9 | -4 | 93 | 8 | / | / | /
C#CCOCCOCCOCCNc1nc(N2CCN(C(=O)[C@H](Cc3ccc(O)cc3)n3cc([C@@H](N)CC(C)C)nn3)CC2)nc(N2CCN(C(=O)[C@H](Cc3cc4ccccc4[nH]3)n3cc([C@@H](N)CC(C)C)nn3)CC2)n1 | 114 | 0 | 1 | 99* | 230* | -6 | 245* | 93* | 112
Cc1ccc(SCCNC(=O)/C=C/c2ccc([N+](=O)[O-])cc2)cc1 | 0.0*[inhibitor] | / | / | -7 | 1.0*[inhibitor] | 25 | 99 | 3 | 102
CCOC(=O)CN1C=C(c2ccc3ccccc3n2)C(C[N+](=O)[O-])c2ccccc21 (stereo not drawn) | 103 | 1 | 9 | 82* | 67* | 50 | 102 | -10 | 96
C=C(C)C(=O)Nc1ccc2c(c1)OCCOCCOCCO2 | 93 | / | / | -18 | 97 | / | / | / | /
c1csc(C2Nc3ccccc3-c3nc4ccccc4n32)c1 (stereo not drawn) | 132* | 2 | 22 | 1 | 106 | 28 | 107 | 9 | 100
Cc1cnc(C(=O)Nc2nccs2)cn1 | 2.0*[inhibitor] | 0 | 0 | -19 | 2.0*[inhibitor] | 18 | 108 | 6 | 111
CCN(CC)C(C(=O)Nc1ccc(C(C)C)cc1)c1ccc2c(c1)OCO2 (stereo not drawn) | 118 | 0 | 2 | 15 | 134* | 9 | 117 | 6 | 101
COc1cccc(C(CC(=O)Nc2cccc3ccccc23)NC(=O)c2ccccc2)c1 (stereo not drawn) | 100 | 1 | 9 | 7 | 102 | -9 | / | / | /
SMILES | MEKK3 PB1 HTS | ABCB1 block | ABCG2 block | MEKK2mut PB1 HTS | MEKK2 WT-MEK5 | WT yeast gro inh | MEKK2wt confirm | MEKK2mut-MEK5 | MEKK3 confirm
Cc1ccccc1Cn1c(=N)n(CC(O)c2ccco2)c2ccccc21 (stereo not drawn) | 109 | 1 | 3 | 6 | 118 | 5 | / | / | /
COc1ccc(CCNC(=O)CNCCc2ccc(F)cc2)cc1 | 102 | / | / | 4 | 102 | / | / | / | /
CCn1cc(C(=O)O)c(=O)c2cc(F)c(N3CCNCC3)cc21 | 74*[inhibitor] | 2 | 7 | -4 | 97 | -2 | 95 | -5 | 103
Nn1cnnc1N/N=C\c1ccc(-c2ccccc2[N+](=O)[O-])o1 | 156* | 0 | 15 | 0 | 106 | -5 | 97 | -1 | 101
COc1ccc(NC(=O)C23CC4CC(C2)CC(c2ccc(C)cc2)(C4)C3)cc1 | 150* | 0 | 8 | 1 | 117 | 38 | 105 | 5 | 107
CC(=O)OCC(=O)[C@@]1(O)[C@H](C)C[C@H]2[C@@H]3CCC4=CC(=O)C=C[C@]4(C)[C@@]3(F)[C@@H](O)C[C@@]21C | 95 | -1 | -3 | 1 | 96 | -8 | / | / | /
CCn1c(=O)c(-c2ccccc2)c(O)c2ccccc21 | 96 | -2 | 10 | -2 | 99 | -1 | / | / | /
COC(=O)N1C(=O)[C@](c2ccccc2)(C2CCCC2)N1C(=O)OC | 100 | / | / | 30* | 96 | / | 100 | -4 | 98
Cc1ccc(-c2n[nH]c(=S)n2Cc2ccccc2)cc1 | 104 | -1 | -1 | 0 | 96 | 0 | / | / | /
Cc1ccc(CSc2nc3ccsc3c(=O)n2Cc2ccccn2)cc1 | 139* | 1 | 1 | 1 | 101 | 59* | 100 | -2 | 101
COc1ccc(C(=O)Nc2cccc(-c3cnc4ccccc4n3)c2)cc1 | 97 | 0 | 1 | 2 | 101 | -12 | / | / | /
O=C(O)CC1SC(=Nc2cccc(C(F)(F)F)c2)NC1=O (stereo not drawn) | 124* | 0 | 1 | 15 | 133 | -3 | 91 | -7 | 82
